Hits are enriched below; roughly 6.4% of the tested compounds scored in any of these assays.
CHOP inhibitor – inhibitors of CHOP promoter induction, primary screen, cell-based, unfolded protein response, luciferase reporter. CHO-K1 CHOP-promoter luciferase, tunicamycin-induced, 15-18 h. inhibition, % at 10 µM. 3.8% of 220,000 active. AID 2732, 2010;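 active = compounds that reduced the stress-induced luciferase reporter signal by more than about 70% of percent inhibition, limit read from the data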;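 note: 0% = tunicamycin plus vehicle and 100% = wells without tunicamycin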
MPTP block – mitochondrial permeability transition pore inhibitors, primary screen, biochemical, isolated mouse mitochondria, absorbance | 1.4% of 360,000 active | inhibition, % at 10 µM | Ca2+ swelling absorbance, 30 min | AID 602449, 2012;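 active = inhibition of 50% or more, scaled per plate between neutral and stimulator controls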;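 note: 0% = DMSO wells given calcium and 100% = 1 mM EGTA wells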
TbMetRS inhib – T. brucei MetRS inhibitors, primary screen, biochemical, luminescence; methionyl-tRNA synthetase (Trypanosoma brucei brucei); 0.4% of 360,000 active; inhibition, % at 11.9 µM; purified T. brucei MetRS, ATP depletion, Kinase-Glo luminescence;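 active = inhibition above a per-plate cutoff of the control wells' mean inhibition plus 3 SD, cut at about 5.5% in these data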;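 note: 0% = DMSO wells median and 100% = median of wells with control inhibitor compound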
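Dosing: 11.9 µM single point; system: parasite MetRS enzyme; technique: luminescence of leftover ATP; times: 15 min enzyme-compound preincubation, 2 h reaction, 10 min detection, 25 °C; replicates: each compound tested once; read-out basis: percent inhibition relative to median high and low control wells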
EBV gp42 inh – Epstein-Barr virus gp42 inhibitors, primary screen, biochemical, uHTS, fluorescence polarization; AID 1085, 2008; Fluorescence polarization binding assay, mP read-out; 0.42% of 220,000 active; inhibition, % (tested at 21.74 µM); Glycoprotein 42 (Epstein-Barr virus (strain AG876)), Q1HVG2; in the data active = inhibition above about 50%
Target sequence (Q1HVG2 whole entry, looked up): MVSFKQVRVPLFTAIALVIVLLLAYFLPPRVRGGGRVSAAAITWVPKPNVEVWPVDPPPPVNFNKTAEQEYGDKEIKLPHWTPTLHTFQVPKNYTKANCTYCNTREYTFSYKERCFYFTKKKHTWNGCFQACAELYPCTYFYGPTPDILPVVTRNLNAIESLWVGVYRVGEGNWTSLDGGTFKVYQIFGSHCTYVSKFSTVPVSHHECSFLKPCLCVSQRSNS
GRIN3A LBD mod – binders of NR3A ligand-binding domain, primary screen, biophysical, differential scanning fluorimetry, uHTS | Glutamate receptor ionotropic, NMDA 3A (GRIN3A) ligand-binding domain | NR3A LBD differential scanning fluorimetry, Tm shift; 0% = protein alone, 100% = glycine-bound protein | Tm shift relative to glycine control, % at 25 µM | 2.5% of 340,000 active;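 active = melting temperature shift of at least 10% of the positive control shift, at one fixed dose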
WT yeast gro inh – growth inhibition of WT strain, primary screen, mitochondrial fusion inhibitor project, WT and mutant strains, chemical genetic | mitochondrial fusion phenotypic screen | inhibition, % at 10 µM | 2.1% of 190,000 active | AID 1362, 2008; in the data active = inhibition above about 58%; tested in S. cerevisiae
TbMetRS confirm – T. brucei MetRS inhibitors, confirmation, biochemical, luminescence; AID 624412, 2012; inhibition, % at 11.9 µM; T. brucei MetRS enzyme, luminescence (ATP depletion); shares compounds with TbMetRS inhib; 93% of 1,400 active; in the data active = inhibition above about 7%
Jurkat cytotox – Jurkat T cell cytotoxicity, cytotoxicity control for T. brucei MetRS inhibitor project, luminescence, high throughput; shares compounds with TbMetRS inhib; Jurkat cells viability, ATP luminescence; inhibition, % at 8.3 µM; 12% of 1,400 active; in the data active = inhibition above about 15%;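 note: 0% = vehicle and 100% = reference inhibitor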
TbMetRS FP orth – T. brucei MetRS inhibitors, orthogonal assay for T. brucei MetRS inhibitor project, biochemical, fluorescence polarization; shares compounds with TbMetRS inhib; purified T. brucei MetRS; inhibition, % at 11.9 µM; 44% of 1,400 active; AID 651607, 2012; in the data active = inhibition above about 17%;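 note: 0% = vehicle wells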
Active calls of the source: *; · = not tested or not shown.

SMILES | CHOP inhibitor | MPTP block | TbMetRS inhib | EBV gp42 inh | GRIN3A LBD mod | WT yeast gro inh | TbMetRS confirm | Jurkat cytotox | TbMetRS FP orth
CCN(CC)c1c([N+](=O)[O-])c(=O)n(C)c2ccccc12 | 3 | -4 | -3 | 3 | 1 | 1 | · | · | ·
Cc1ccc(NC(=O)Nc2nnc(Cc3ccc(F)cc3)s2)cc1 | · | 3 | -1 | · | 4 | · | · | · | ·
O=C(Nc1ccc2nc3n(c(=O)c2c1)CCCCC3)c1cc([N+](=O)[O-])ccc1F | · | -2 | 0 | · | 0 | · | · | · | ·
O=C1CC(SCc2nc3ccccc3[nH]2)C(=O)N1c1ccc(Cl)cc1 (stereo not drawn) | -25 | -4 | 5.7* | 10 | -3 | -23 | 5.7* | -2 | 0
N#C/C(=N\Nc1cc(Cl)cc(Cl)c1)c1nnc2n1CCCCC2 | 39 | 14 | 24* | 19 | -5 | 11 | 40* | 6 | 26*
O=C1c2cc(O)cc(O)c2C(=O)c2c1cc(O)c([C@@H](CO)CCO)c2O | · | 5 | 1 | · | 1 | · | · | · | ·
CC(=O)c1ccc(N2CCN(C(=O)CCCn3c(=O)[nH]c4ccccc4c3=O)CC2)cc1 | -8 | -1 | 23* | -6 | 1 | -14 | 32* | 4 | 16
Cc1[nH]c2ccccc2c1C(=O)C(=O)NCCc1ccc(S(N)(=O)=O)cc1 | 19 | -1 | 50* | -9 | 0 | 4 | 66* | -3 | 45*
CCC(CC)NC(=O)c1oc2ccccc2c1COc1ccccc1 | 54 | 0 | -1 | 3 | 4 | 38 | · | · | ·
COC(=O)c1cc(-c2ccc(Br)cc2)n[nH]1 | 60 | 2 | 10* | -24 | -1 | -10 | 28* | -5 | 12
Cc1[nH]c2ccccc2c1C(=O)C(=O)N1CCN(c2ccccc2F)CC1 | · | 6 | 7.2* | · | -2 | · | 20* | -5 | 6
c1ccc2[nH]c(CSc3nc4ccccc4s3)nc2c1 | 25 | 45 | 8.1* | -21 | -3 | 34 | 20* | 7 | 6
O=C(CNS(=O)(=O)c1ccc([N+](=O)[O-])cc1)N/N=C/c1ccc(O)cc1O | · | 0 | 16* | · | -3 | · | 36* | 46* | 22*
COc1ccccc1OC(C)C(=O)Nc1nc(-c2ccc(S(=O)(=O)N3CCOCC3)cc2)cs1 (stereo not drawn) | 18 | 4 | 0 | -10 | 2 | -18 | · | · | ·
C=C(C)Cc1c(C)c(C#N)c2[nH]c3ccccc3n2c1=O | · | 3 | 0 | · | -10 | · | · | · | ·
Cc1ccccc1OCC(=O)Nc1nnc(-c2ccco2)s1 | 4 | 3 | 0 | -12 | -4 | · | · | · | ·
O=C(NN1CCOCC1)c1ccccc1NS(=O)(=O)c1ccc(F)cc1F | · | 0 | 0 | · | 0 | · | · | · | ·
Cc1[nH]c(C)c(S(=O)(=O)Nc2cccc(Cl)c2C)c1C(=O)N1CCCCC1 | · | -2 | 24* | · | 0 | · | 41* | 1 | 20*
O=C(C/C=N\OCc1ccc([N+](=O)[O-])cc1)Nc1ccccc1 | 1 | 0 | 13* | -4 | -3 | 1 | 31* | 0 | 12
Cc1ccc(C(C)C)c(OCCCN2CC(C)OC(C)C2)c1 (stereo not drawn) | 49 | -1 | -1 | -18 | -1 | 14 | · | · | ·
N#Cc1c(NC(=O)CCC(=O)O)sc2c1CCCC2 | -17 | 0 | -2 | -10 | 1 | -2 | · | · | ·
CN(CC(=O)Nc1cccc(F)c1)C(=O)CCSc1ccc(F)cc1 | · | 0 | 15* | · | -4 | · | 42* | 1 | 20*
CCOc1ccc(NS(=O)(=O)c2ccc(C(=O)N3CCCCCC3)cc2)cc1 | · | 25 | 0 | · | 0 | · | · | · | ·
C=CCNC(=S)NNC(=O)c1ccc(=O)n(Cc2ccccc2)c1 | 15 | 0 | 13* | -9 | 0 | -10 | 24* | 1 | 9
Cc1ccc(NC(=O)COC(=O)c2cc(Cl)cc(Cl)c2)c(Br)c1 | 69 | 1 | -1 | 1 | 1 | -30 | · | · | ·
SMILES | CHOP inhibitor | MPTP block | TbMetRS inhib | EBV gp42 inh | GRIN3A LBD mod | WT yeast gro inh | TbMetRS confirm | Jurkat cytotox | TbMetRS FP orth
Cc1cccc(NC(=O)Oc2ccc(Cl)c3cccnc23)c1 | · | 0 | 0 | · | · | · | · | · | ·
Cc1ccc(CN=C2Nc3ccccc3CS2)cc1 | 41 | 1 | 19* | -17 | 3 | 18 | 32* | 3 | 8
O=C(O)CNC(=O)/C=C/c1c(Cl)cccc1Cl | 0 | -3 | 0 | -10 | -1 | -20 | · | · | ·
COc1ccc(CCNC(=O)c2ccc(-c3ccc([N+](=O)[O-])cc3Cl)o2)cc1OC | 18 | 14 | 5.7* | 7 | -7 | 34 | 8.7* | 32* | 19*
C/C(CC(=O)Nc1cccc(Br)c1)=N\NC(=O)c1ccc(O)cc1O | · | 5 | 27* | · | 0 | · | 98* | 1 | 80*
Cc1c(/C=N/Nc2nc3ccccc3[nH]2)c2ccccc2n1C | -218 | 1 | 5 | -4 | 3 | · | · | · | ·
Cc1ccc(NC(=O)CN(C)C(=O)CCOc2cccc(C)c2)cc1 | 2 | 3 | 6.0* | -13 | -3 | 7 | 11* | 3 | 3
Cn1c(SCC(=O)n2c3c(c4ccccc42)CCCC3)nnc1-c1ccccc1 | 47 | 11 | 0 | 5 | 5 | 52 | · | · | ·
NS(=O)(=O)c1ccc(CCNC(=O)C(=O)c2c[nH]c3ccccc23)cc1 | 11 | 0 | 12* | -6 | -1 | -1 | 26* | -5 | 10
O=C(NCc1cccs1)c1cccc(Nc2nc3ccc(Br)cc3[nH]2)c1 | 61 | 40 | 5.7* | 7 | 11* | -15 | 25* | 1 | 22*
COC(=O)C1=C(N)Oc2cc(C)n(CCCn3ccnc3)c(=O)c2C1c1cccc(Cl)c1 (stereo not drawn) | · | 0 | 19* | · | 1 | · | 3 | 1 | 4
N#Cc1nc(COc2ccc(Br)cc2)oc1NCCCn1ccnc1 | 3 | 2 | 30* | -21 | -4 | -6 | 53* | 7 | 31*
O=C(N/N=C/c1ccccc1)c1ccc(CN2C(=O)c3cccc4cccc2c34)cc1 | 28 | -1 | 0 | -88 | 0 | -9 | · | · | ·

Screening results from PubChem.
